Measured values reported in paper PMC7067668 (Journal of biological inorganic chemistry : JBIC : a …, 2019).
Starred links: 1 amine or outer side, 2 acyl side, 3 side chain; linkers in the order of their positions; H or OH if unused. Non-standard residues stand in square brackets, D forms with d. Residues, ends and D or L forms follow the SMILES beside them. *: point of attachment. NOTA(2S-Bn(4-NHCS)) = O=C(O)CN1CCN(CC(=O)O)C[C@H](Cc2ccc(NC(=S)*)cc2)N(CC(=O)O)CC1; NH(CH2CH2O)4CH2CO = O=C(COCCOCCOCCOCCN[*:1])[*:2]; Acryloyl(3-(3-pyridyl),E) = O=C(/C=C/c1cccnc1)*; X1 = O=C(Cc1ccc(N[*:1])cc1)[*:2]; Aad = N[C@@H](CCCC(=O)O)C(=O)O; NH(2-Me-phenyl) = Cc1ccccc1N*; Ac6c = NC1(C(=O)O)CCCCC1; CO = O=C([*:1])[*:2]

What was measured:
[1] = tested on: A375 xenografts; assay: Micro-PET imaging, VLA-4-negative A375 xenografts; format: in vivo, mouse; details: BALB/c nude mice, 0.5 h, 1 h, 2 h p.i., 5.5–7.4 MBq
Procedure, shortened: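 Female BALB/c nude mice carried subcutaneous right-shoulder A375 (VLA-4-negative) grafts of one million cells in PBS. ⁶⁸Ga-labeled test compound was injected intravenously at 5.5–7.4 MBq (100–200 pmol). Static small-animal PET was acquired under 2% isoflurane anesthesia at 0.5, 1 and 2 h p.i.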

[2] = tested on: B16F10 xenografts; assay: Micro-PET imaging, B16F10 xenografts; format: in vivo, mouse; details: co-injection of 100 μg unlabeled LLP2A-PEG4; 4 mice per group
Procedure, shortened: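 Female C57BL/6 mice bore subcutaneous right-shoulder B16F10 grafts (one million cells). They received intravenous Al¹⁸F- or ⁶⁸Ga-labeled test compound, 5.5–7.4 MBq (100–200 pmol), co-injected with 100 μg unlabeled peptide. Static small-animal PET was acquired under 2% isoflurane at 0.5, 1, 2 h p.i. (plus 4 h for ¹⁸F).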

[3] = tested on: B16F10 cells; assay: Cell uptake and internalization; format: cell-based, mouse; details: co-incubation with 10 μg unlabeled LLP2A-PEG4 per well, n = 3
Procedure, shortened: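 Radiotracer uptake in B16F10 cells, grown in DMEM with 10% FBS at 37°C, 5% CO2, seeded at 200,000 cells/well 24 h before. Cells were rinsed with HBSS, then given DMEM with 0.1% BSA and 1 mM Mn²⁺ plus ~74 kBq/well Al¹⁸F- or ⁶⁸Ga-labeled test compound, with or without 10 μg/well unlabeled peptide. Sampling was at 0.5, 1, 2 h (⁶⁸Ga) or up to 4 h (¹⁸F). Cells were PBS-washed and gamma-counted.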

[4] = tested on: mice bearing B16F10 xenografts; assay: Ex vivo biodistribution; format: in vivo, mouse; details: n = 5; for liver uptake: i.v. 5.5–7.4 MBq (100–200 pmol)
Procedure, shortened: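 Female C57BL/6 mice (four weeks old) carried subcutaneous right-shoulder B16F10 grafts (one million cells in PBS). Radiolabeled test compound was injected intravenously at 5.5–7.4 MBq (100–200 pmol), with or without 100 μg unlabeled peptide. Mice were sacrificed at 0.5, 1, 2 h p.i. (4 h for the ¹⁸F tracer). Organs and tumor were weighed and gamma-counted, expressed as %ID/g, n = 5.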

For `Cc1ccccc1NC(=O)Nc1ccc(CC(=O)N[C@@H](CCCCNC(=O)/C=C/c2cccnc2)C(=O)N[C@@H](CCCC(=O)O)C(=O)NC2(C(=O)NCCOCCOCCOCCOCC(=O)N[C@@H](CCCCNC(=S)Nc3ccc(C[C@H]4CN(CC(=O)O)CCN(CC(=O)O)CCN4CC(=O)O)cc3)C(N)=O)CCCCC2)cc1` [^68Ga-NOTA-PEG4-LLP2A, metal not drawn] ({NH(2-Me-phenyl)-CO}-[X1]K(Acryloyl(3-(3-pyridyl),E))[Aad][Ac6c][NH(CH2CH2O)4CH2CO]K(NOTA(2S-Bn(4-NHCS)))-NH2), the “accumulation in VLA-4-negative A375 xenografts (PET)” value [1] was “did not show specific accumulation”, the “activity accumulation in B16F10 xenografts with blocking agent (PET)” value [2] was “significantly reduced” and the “reduction of cell uptake by blocking dose” value [3] was 79.2%. The bone uptake ([4]; 0.5 h p.i., B16F10 tumor mice) was 5.75 ± 2.04 %ID/g, the tumor uptake ([4]; 0.5 h p.i.) was 6.77 ± 1.77 %ID/g and the liver uptake ([4]; 1 h p.i., B16F10 tumor mice) was 15.3 ± 1.7 %ID/g. The tumor-to-blood ratio ([4]; 1 h p.i.) was 3.3 ± 0.5, the colon uptake ([4]; 2 h p.i., B16F10 tumor mice) was 2.1 ± 0.2 %ID/g and the kidney uptake ([4]; 2 h p.i., B16F10 tumor mice) was 4.5 ± 0.3 %ID/g. The liver uptake ([4]; 2 h p.i., B16F10 tumor mice) was 8.0 ± 0.8 %ID/g and the tumor-to-blood ratio ([4]; 2 h p.i.) was 7.3 ± 0.6.
`Cc1ccccc1NC(=O)Nc1ccc(CC(=O)N[C@@H](CCCCNC(=O)/C=C/c2cccnc2)C(=O)N[C@@H](CCCC(=O)O)C(=O)NC2(C(=O)NCCOCCOCCOCCOCC(=O)N[C@@H](CCCCNC(=S)Nc3ccc(C[C@H]4CN(CC(=O)O)CCN(CC(=O)O)CCN4CC(=O)O)cc3)C(N)=O)CCCCC2)cc1` [Al^18F-NOTA-PEG4-LLP2A] ({NH(2-Me-phenyl)-CO}-[X1]K(Acryloyl(3-(3-pyridyl),E))[Aad][Ac6c][NH(CH2CH2O)4CH2CO]K(NOTA(2S-Bn(4-NHCS)))-NH2) was tested, and the “activity accumulation in B16F10 xenografts with blocking agent (PET)” value [2] was “significantly reduced” and the “reduction of cell uptake by blocking dose” value [3] was 61.7%.
